As a reminder, the IC50 is the concentration that gives 50% inhibition. Read a low IC50 as higher potency. The inhibition in vivo is the change of the read-out against control, counted positive when it falls. Lower therefore signals little suppression. Usually inhibition stands for how much of the control response was suppressed. Read a low inhibition as a response near the control. What is called Tmax is the time at which the peak concentration occurs. Usually half-life stands for the time needed for the level to fall by half in the phase considered. A word on the Cmax: it is the highest concentration seen after dosing.

Data set [1] deals with T1, Prostaglandin G/H synthase 2 (Mus musculus, UniProt Q05769).
T1 sequence (Q05769 whole entry): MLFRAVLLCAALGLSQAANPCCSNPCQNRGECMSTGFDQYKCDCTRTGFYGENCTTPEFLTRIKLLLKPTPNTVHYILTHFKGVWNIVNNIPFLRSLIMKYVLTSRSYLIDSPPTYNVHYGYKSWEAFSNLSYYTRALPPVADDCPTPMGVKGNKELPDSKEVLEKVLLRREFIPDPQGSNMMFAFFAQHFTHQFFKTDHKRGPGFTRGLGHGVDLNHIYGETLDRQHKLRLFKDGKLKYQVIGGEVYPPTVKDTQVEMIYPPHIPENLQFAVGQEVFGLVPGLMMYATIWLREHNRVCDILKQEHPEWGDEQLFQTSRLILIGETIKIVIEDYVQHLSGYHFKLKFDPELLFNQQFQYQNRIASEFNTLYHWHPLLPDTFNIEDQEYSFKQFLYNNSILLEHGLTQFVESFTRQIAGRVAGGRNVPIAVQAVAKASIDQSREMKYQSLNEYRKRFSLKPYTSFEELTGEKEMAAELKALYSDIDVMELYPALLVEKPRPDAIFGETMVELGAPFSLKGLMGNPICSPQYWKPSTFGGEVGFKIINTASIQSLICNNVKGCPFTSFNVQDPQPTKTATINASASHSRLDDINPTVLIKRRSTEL
Nature of the data set: Inhibitory activity against Prostaglandin G/H synthase 2 from freshly harvested mouse peritoneal macrophages.

In data set [2] the test system is Rattus norvegicus. Nature of the data set: Inhibitory effect of compound on carrageenan-induced rat paw edema administered p.o. at 3 mg/kg. Type of data set: functional. The conditions noted are these: route oral. In outline:
(§1)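 Compound given orally; paw swelling measured and expressed as percent inhibition, five animals per group.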

The target in data set [3] is T2, Prostaglandin G/H synthase 1 (Mus musculus) (UniProt P22437).
T2 sequence (whole entry): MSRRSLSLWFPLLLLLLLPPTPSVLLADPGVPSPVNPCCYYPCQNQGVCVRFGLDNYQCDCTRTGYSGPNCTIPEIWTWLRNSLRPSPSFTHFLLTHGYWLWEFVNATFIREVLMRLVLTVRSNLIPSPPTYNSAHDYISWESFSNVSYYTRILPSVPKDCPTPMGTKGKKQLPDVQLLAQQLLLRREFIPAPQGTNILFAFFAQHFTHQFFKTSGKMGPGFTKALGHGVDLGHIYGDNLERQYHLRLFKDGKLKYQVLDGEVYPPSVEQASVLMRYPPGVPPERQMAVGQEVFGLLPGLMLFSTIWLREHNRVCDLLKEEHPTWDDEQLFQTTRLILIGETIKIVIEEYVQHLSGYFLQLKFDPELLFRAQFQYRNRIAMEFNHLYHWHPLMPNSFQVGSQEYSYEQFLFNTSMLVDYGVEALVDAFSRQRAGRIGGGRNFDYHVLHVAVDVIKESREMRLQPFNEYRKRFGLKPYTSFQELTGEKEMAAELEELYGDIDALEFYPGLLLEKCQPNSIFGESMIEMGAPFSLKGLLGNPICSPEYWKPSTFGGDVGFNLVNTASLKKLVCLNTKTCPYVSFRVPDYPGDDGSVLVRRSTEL
Nature of the data set: In vitro percentage inhibitory activity against prostaglandin G/H synthase 1 from freshly harvested mouse peritoneal macrophages at 10 ug/mL.

The target in data set [4] is T1, Prostaglandin G/H synthase 2. Nature of the data set: In vitro inhibitory activity against Prostaglandin G/H synthase 2 from freshly harvested mouse peritoneal macrophages; Not active.
The target in data set [5] is T3, Prostaglandin G/H synthase 2 (Mus musculus) (UniProt Q05769).
T3 sequence (whole entry): T1 sequence (Q05769 whole entry)
Nature of the data set: In vitro percentage inhibition of Prostaglandin G/H synthase 2 from freshly harvested mouse peritoneal macrophages at 10 ug/ml.

The subject of data set [6] is Rattus norvegicus. Nature of the data set: Inhibitory effect of compound on carrageenan-induced rat paw edema administered p.o. at 10 mg/kg. Type of data set: functional. The conditions noted are these: route oral. The method in brief: as §1
(The carrageenan paw model is a standard test of acute inflammation.)

Data set [7] can be described thus: Time of maximum plasma concentration in rat. Type of data set: ADME, organism-based.
Data set [8] can be described thus: Plasma half-life in rat. Type of data set: ADME, organism-based.
Data set [9] in a line: Maximum plasma concentration in rat. Type of data set: ADME, organism-based.

Each structure is given as a SMILES string.

Molecule `CS(=O)(=O)c1ccc(-c2occ(Cl)c(=O)c2-c2ccc(F)cc2F)cc1` showed an IC50 in [1] of 1390 nM. Besides, the inhibition in vivo at 3 mg/kg with Rattus norvegicus [2] is 20%. The inhibition in data set [3] turned out to be 6%.
Consider `CS(=O)(=O)c1ccc(-c2occ(Cl)c(=O)c2-c2cc(F)cc(F)c2)cc1`, for which the IC50 in data set [1] was 2340 nM. In addition, the inhibition in data set [3] is below 5%.
In the same order, the values of `CS(=O)(=O)c1ccc(-c2occ(Cl)c(=O)c2-c2ccccc2)cc1` are 1080 nM and below 5%.
Taken in the same sequence, the figures for `CS(=O)(=O)c1ccc(-c2occc(=O)c2-c2ccc(F)cc2)cc1` were 2240 nM and below 5%.
In the same order, the values of `CS(=O)(=O)c1ccc(-c2occ(Cl)c(=O)c2-c2cccnc2)cc1` are 7050 nM and below 5%.
Molecule `COc1ccc(-c2c(-c3ccc(S(C)(=O)=O)cc3)occ(Cl)c2=O)cc1` had an IC50 in data set [1] of 6860 nM. In [3], this molecule showed an inhibition below 5%.
In the same order, the values of `Cc1ccc(-c2c(-c3ccc(S(C)(=O)=O)cc3)occ(Cl)c2=O)cc1` are 1760 nM and below 5%.
Turning to `CS(=O)(=O)c1ccc(-c2occ(Cl)c(=O)c2-c2cccc(-c3ccccc3)c2)cc1`, the IC50 result in data set [4] is “Not Active”. Also, the inhibition in data set [3] was below 5%.
Take `CS(=O)(=O)c1ccc(-c2occ(Cl)c(=O)c2-c2cccs2)cc1`: the inhibition in [5] is 9%; in data set [3], below 5%.
In turn, `CS(=O)(=O)c1ccc(-c2occ(Cl)c(=O)c2-c2ccccc2F)cc1` showed a 50% inhibitory concentration (IC50) in data set [1] of 6310 nM. Further, the inhibition in [3] was determined as 19%.
`CCc1ccc(-c2c(-c3ccc(S(C)(=O)=O)cc3)occ(Cl)c2=O)cc1`: the IC50 in data set [1] was 720 nM. The inhibition in data set [3] stood at 14%. In the data set with Rattus norvegicus [6], this molecule yielded an inhibition in vivo at 10 mg/kg of 4%.
Consider `COc1ccc2c(c1)c(CC(=O)O)c(C)n2C(=O)c1ccc(Cl)cc1` [INDOMETHACIN], for which the inhibition in vivo at 10 mg/kg in the data set with Rattus norvegicus [6] stood at 42%.
In data set [3], `CS(=O)(=O)c1ccc(-c2occ(Cl)c(=O)c2-c2ccc(Cl)cc2)cc1` showed an inhibition below 5%.
As to `CS(=O)(=O)c1ccc(-c2occ(Cl)c(=O)c2-c2ccc(-c3ccccc3)c(F)c2)cc1`, the IC50 in [1] was 87.9 nM. In addition, the inhibition in data set [3] stood at 70%.
For `CS(=O)(=O)c1ccc(-c2occ(Cl)c(=O)c2-c2ccc(F)c(F)c2)cc1`, the Tmax in data set [7] was found to be 4 h. Also, the IC50 in [1] was 1230 nM. Besides, 3 mg/kg produced 10% inhibition in vivo in the data set on Rattus norvegicus [2]. Also, the half-life in data set [8] was 3.7 h. Besides, in [3], the inhibition was 20%. The molecule further came in with a Cmax in data set [9] of 5100 ng/mL. The molecule further registered an inhibition in vivo at 10 mg/kg with Rattus norvegicus [6] of 37%.
The molecule `CS(=O)(=O)c1ccc(-c2occ(Cl)c(=O)c2-c2ccc(-c3ccccc3)cc2)cc1` showed an IC50 in data set [1] of 91.6 nM. The inhibition in data set [3] came out at 68%. This molecule also had an inhibition in vivo at 10 mg/kg in the data set with Rattus norvegicus [6] of 21%.
Regarding `Cc1ccc(-c2cc(C(F)(F)F)nn2-c2ccc(S(N)(=O)=O)cc2)cc1` [CELECOXIB], testing at 3 mg/kg in the data set on Rattus norvegicus [2] gave an inhibition in vivo of 29%. In the data set on Rattus norvegicus [6], this molecule came in with an inhibition in vivo at 10 mg/kg of 42%.
`CS(=O)(=O)c1ccc(-c2occ(Cl)c(=O)c2-c2ccc(F)cc2)cc1` showed an inhibition in vivo at 3 mg/kg in the data set on Rattus norvegicus [2] of 20%. Moreover, the inhibition in data set [3] is below 5%. Besides, in the data set on Rattus norvegicus [6], at 10 mg/kg the inhibition in vivo was 33%.
As for `CS(=O)(=O)c1ccc(-c2occ(Cl)c(=O)c2-c2ccc(OCc3ccccc3)cc2)cc1`, in data set [4], the 50% inhibitory concentration (IC50) entry is on record as “Not Active”. This molecule yielded an inhibition in data set [3] below 5%.
As for `CS(=O)(=O)c1ccc(-c2occ(Cl)c(=S)c2-c2ccc(F)cc2)cc1`, the IC50 in [1] is 836 nM. The same molecule showed an inhibition in data set [3] below 5%.
Taken in the same sequence, the figures for `CS(=O)(=O)c1ccc(-c2occ(Cl)c(=O)c2-c2cccc(Cl)c2)cc1` were 1420 nM and below 5%.
Consider `CS(=O)(=O)c1ccc(-c2oc3ccccc3c(=O)c2-c2cccnc2)cc1`, for which, in the data set on Rattus norvegicus [6], the inhibition in vivo at 10 mg/kg stood at 25%.
The molecule `CS(=O)(=O)c1ccc(-c2occ(Cl)c(=O)c2-c2ccsc2)cc1` had an IC50 in data set [1] of 736 nM. The inhibition in data set [3] was below 5%. Further, at 10 mg/kg the inhibition in vivo in the data set on Rattus norvegicus [6] was 13%.
`CS(=O)(=O)c1ccc(-c2occ(Cl)c(=O)c2-c2cccc(F)c2)cc1` gave an IC50 in data set [1] of 1430 nM. For the same molecule, the inhibition in data set [3] was below 5%.
As to `CS(=O)(=O)c1ccc(-c2occ(Cl)c(=O)c2-c2ccc(O)cc2)cc1`, in [4], the IC50 entry is on record as “Not Active”. For the same molecule, the inhibition in data set [3] is 17%.

The values are drawn from ChEMBL document CHEMBL1147555, “2,3-diarylpyran-4-ones: a new series of selective cyclooxygenase-2 inhibitors” (Bioorg Med Chem Lett, 2004).
